The text below walks through data of ChEMBL document CHEMBL4732060, “Cytotoxic triterpenoid-safirinium conjugates target the endoplasmic reticulum” (Eur J Med Chem, 2021).

Activity calls are given as the source filed them. The rule behind the calls is not given here. Bounds are passed on as bounds.

A word on the EC50: it is the concentration giving half of the maximal effect.

In series [1] the test system is HT-29. In words: Cytotoxicity against human HT-29 cells assessed as reduction in cell viability measured after 72 hrs by SRB assay. Type of series: functional, cell-based. As to conditions: HT-29, 72 h.
The subject of series [2] is A-375. In words: Cytotoxicity against human A-375 cells assessed as reduction in cell viability measured after 72 hrs by SRB assay. Type of series: functional, cell-based. As to conditions: A-375, 72 h. On the technique in general: The SRB assay estimates cell density from bound dye.
In series [3] the test system is FaDu. The series can be described thus: Cytotoxicity against human FaDu cells assessed as reduction in cell viability upto 30 uM measured after 72 hrs by SRB assay. Format: functional, cell-based. The conditions noted are these: dose microM <=30, time 72.0 hrs. In short, it runs like this: (§1)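 Sulforhodamine B assay on human tumour lines A375 (epithelial melanoma), HT29 (colorectal adenocarcinoma), MCF-7 (breast adenocarcinoma), A2780 (ovarian carcinoma) and FaDu (squamous cell carcinoma). Non-malignant NIH 3T3 (mouse fibroblasts) and HEK293 (human embryonic kidney) cells were also tested. EC50 values are given as mean ± standard mean error.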

In series [4] the test system is A-375. In words: Cytotoxicity against human A-375 cells assessed as reduction in cell viability upto 30 uM measured after 72 hrs by SRB assay. Type of series: functional, cell-based. The conditions noted are these: dose microM <=30, time 72.0 hrs. In short, it runs like this: as §1
In series [5] the test system is A2780. In words: Cytotoxicity against human A2780 cells assessed as reduction in cell viability measured after 72 hrs by SRB assay. Type of series: functional, cell-based. As to conditions: A2780, 72 h.
The subject of series [6] is NIH3T3. In words: Cytotoxicity against mouse NIH3T3 cells assessed as reduction in cell viability measured after 72 hrs by SRB assay. Type of series: cell-based. As to conditions: NIH3T3, 72 h. In short, it runs like this:
as §1

Series [7] has as its system A2780. The series can be described thus: Cytotoxicity against human A2780 cells assessed as reduction in cell viability upto 30 uM measured after 72 hrs by SRB assay. The conditions noted are these: dose microM <=30, time 72.0 hrs. Type of series: functional, cell-based. In short, it runs like this:
as §1

Series [8] relates to MCF7. The series can be described thus: Cytotoxicity against human MCF7 cells assessed as reduction in cell viability upto 30 uM measured after 72 hrs by SRB assay. The conditions noted are these: dose microM <=30, time 72.0 hrs. Format: functional, cell-based. In short, it runs like this:
as §1

Series [9] concerns HT-29. The series can be described thus: Cytotoxicity against human HT-29 cells assessed as reduction in cell viability upto 30 uM measured after 72 hrs by SRB assay. Format: functional, cell-based. As to conditions: dose microM <=30, time 72.0 hrs. Summed up: as §1
The subject of a further series is HEK293. In words: Cytotoxicity against human HEK293 cells assessed as reduction in cell viability upto 30 uM measured after 72 hrs by SRB assay. Type of series: cell-based. As to conditions: hek293, 72 h. Summed up: as §1
Series [10] deals with MCF7. The series can be described thus: Cytotoxicity against human MCF7 cells assessed as reduction in cell viability measured after 72 hrs by SRB assay. Type of series: functional, cell-based. As to conditions: MCF7, 72 h.
Series [11] has as its system FaDu. The series can be described thus: Cytotoxicity against human FaDu cells assessed as reduction in cell viability measured after 72 hrs by SRB assay. Format: functional, cell-based.
Series [12] is described as follows: Drug uptake in human A-375 cells measured after 24 hrs by fluorescence imaging analysis. Format: ADME, cell-based. As to conditions: a-375, 24 h. In short, it runs like this: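 Fluorescence imaging of cells after a prolonged 24 h incubation with compound, to judge entry into the cells.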
Series [13] relates to NIH3T3. In words: Cytotoxicity against mouse NIH3T3 cells assessed as reduction in cell viability upto 30 uM measured after 72 hrs by SRB assay. Type of series: cell-based. The conditions noted are these: nih3t3, 72 h. In short, it runs like this:
as §1

As to `CCCCCCCC[N+]1(CCCCCCCC)CN2C(C)=CC(C)=C(C(=O)[O-])C2=N1`, the EC50 in the series with HT-29 [1], with A-375 [2], with A2780 [5], in the series with NIH3T3 [6], with MCF7 [10] and in the series with FaDu [11] was more than 30 µM throughout. In addition, the result in the series with FaDu [3], in the series with A-375 [4], with A2780 [7], in the series with MCF7 [8] and in the series on HT-29 [9] was inactive. For the same compound, the Activity entry in the series on HEK293 and in the series on NIH3T3 [13] was “Non-Toxic” throughout. Further, in series [12], the Drug uptake result is “Not Active”.
For the compound `CC[N+]1(CC)CN2C(=N1)C(C(=O)NCCNC(=O)[C@]13CC[C@@H](C)[C@H](C)[C@H]1C1=CC[C@@H]4[C@@]5(C)CC[C@H](OC(C)=O)C(C)(C)[C@@H]5CC[C@@]4(C)[C@]1(C)CC3)=Cc1ccccc12`, the EC50 in the series on HT-29 [1] is 22.1 µM; in the series with A-375 [2] it was 13.8 µM; in the series on A2780 [5], 11.2 µM; in the series on NIH3T3 [6] it was 3.6 µM; in the series on MCF7 [10], 11.7 µM; in the series on FaDu [11], 10.2 µM.
Regarding `CC[N+]1(CC)CN2C(=N1)C(C(=O)[O-])=Cc1ccccc12`, in [12], the Drug uptake entry was “Not Active”.
In the case of `COc1cccc2c1C(=O)c1c(O)c3c(c(O)c1C2=O)C[C@@](O)(C(=O)CO)C[C@@H]3O[C@H]1C[C@H](N)[C@H](O)[C@H](C)O1` [DOXORUBICIN], the EC50 in the series on HT-29 [1] came out at 0.9 µM; in the series on A2780 [5], 0.01 µM; with NIH3T3 [6], 0.4 µM; in the series with MCF7 [10] it was 1.1 µM.
With `CC1=CC(C)=C(C(=O)[O-])C2=N[N+]3(CCCCC3)CN12`, the EC50 in the series on HT-29 [1], in the series with A-375 [2], in the series on A2780 [5], in the series with NIH3T3 [6], in the series on MCF7 [10] and in the series on FaDu [11] was more than 30 µM each time. In addition, the outcome with FaDu [3], in the series on A-375 [4], with A2780 [7], with MCF7 [8] and in the series with HT-29 [9] was inactive. The Activity entry with HEK293 and with NIH3T3 [13] was “Non-Toxic” throughout. Besides, the Drug uptake entry in series [12] was “Not Active”.
With `CCCCCC[N+]1(CCCCCC)CN2C(C)=CC(C)=C(C(=O)[O-])C2=N1`, the EC50 with HT-29 [1], in the series with A-375 [2], in the series with A2780 [5], with NIH3T3 [6], in the series on MCF7 [10] and with FaDu [11] was more than 30 µM each time. In addition, the outcome in the series on FaDu [3], in the series on A-375 [4], with A2780 [7], in the series on MCF7 [8] and with HT-29 [9] was inactive. The Activity result with HEK293 and in the series with NIH3T3 [13] was “Non-Toxic” each time. Besides, the Drug uptake result in series [12] is reported as “Not Active”.
For the compound `CC1=CC(C)=C(C(=O)[O-])C2=N[N+]3(CCN(C)CC3)CN12`, the EC50 in the series with HT-29 [1], with A-375 [2], with A2780 [5], in the series with NIH3T3 [6], with MCF7 [10] and in the series with FaDu [11] was more than 30 µM in each case. Also, the result with FaDu [3], in the series with A-375 [4], in the series with A2780 [7], in the series on MCF7 [8] and with HT-29 [9] was inactive. In addition, the Activity entry with HEK293 and with NIH3T3 [13] was “Non-Toxic” in each case. Also, in series [12], the Drug uptake entry was “Not Active”.
For the compound `CC[N+]1(CC)CN2C(=N1)C(C(=O)N1CCN(C(=O)[C@]34CCC(C)(C)C[C@H]3C3=CC[C@@H]5[C@@]6(C)CC[C@H](OC(C)=O)C(C)(C)[C@@H]6CC[C@@]5(C)[C@]3(C)CC4)CC1)=Cc1ccccc12`, the EC50 in the series with HT-29 [1] is 26.2 µM; in the series on A-375 [2], 21.4 µM; in the series on A2780 [5] it was 21.4 µM; in the series on NIH3T3 [6], 18.4 µM; in the series on MCF7 [10], 19.8 µM; in the series on FaDu [11], 18.1 µM.
With `CCCCCCCCCCCC[N+]1(CCCCCCCCCCCC)CN2C(C)=CC(C)=C(C(=O)[O-])C2=N1`, the EC50 in the series on HT-29 [1], in the series on A-375 [2], in the series on A2780 [5], in the series on NIH3T3 [6], with MCF7 [10] and in the series with FaDu [11] was more than 30 µM in each case. Further, the result in the series on FaDu [3], with A-375 [4], in the series with A2780 [7], with MCF7 [8] and in the series with HT-29 [9] was inactive. The Activity entry in the series on HEK293 and in the series on NIH3T3 [13] was “Non-Toxic” in each case. In series [12], the Drug uptake entry was “Not Active”.
For `CC[N+]1(CC)CN2C(C)=CC(C)=C(C(=O)[O-])C2=N1`, the EC50 with HT-29 [1], in the series with A-375 [2], in the series with A2780 [5], with NIH3T3 [6], with MCF7 [10] and in the series with FaDu [11] was more than 30 µM each time. Moreover, the outcome in the series on FaDu [3], in the series with A-375 [4], with A2780 [7], in the series with MCF7 [8] and in the series on HT-29 [9] was inactive. The Activity entry in the series on HEK293 and in the series on NIH3T3 [13] was “Non-Toxic” in each case. Also, in series [12], the Drug uptake result is on record as “Not Active”.
On to `CC[N+]1(CC)CN2C(=N1)C(C(=O)NCCNC(=O)[C@]13CC[C@@H](C(C)=O)[C@@H]1C1=CC[C@@H]4[C@@]5(C)CC[C@H](OC(C)=O)C(C)(C)[C@@H]5CC[C@@]4(C)[C@]1(C)CC3)=Cc1ccccc12`, for which the EC50 is more than 30 µM in the series with HT-29 [1]; 16.6 µM in the series with A-375 [2]; 20.8 µM in the series with A2780 [5]; 21.3 µM with NIH3T3 [6]; 15.7 µM with MCF7 [10]; 16.1 µM in the series on FaDu [11].
Consider `C=C(C)[C@@H]1CC[C@]2(C(=O)N3CCN(C(=O)C4=C(C)C=C(C)N5C[N+](CC)(CC)N=C45)CC3)CC[C@]3(C)[C@H](CC[C@@H]4[C@@]5(C)CC[C@H](OC(C)=O)C(C)(C)[C@@H]5CC[C@]43C)[C@@H]12`, for which the EC50 in the series with HT-29 [1] was more than 30 µM; in the series with A-375 [2] it was 26.2 µM; with A2780 [5] it was 21.6 µM; in the series on NIH3T3 [6] it was 22.4 µM; with MCF7 [10], 26.3 µM; in the series with FaDu [11], more than 30 µM.
On to `CC1=CC(C)=C(C(=O)[O-])C2=N[N+]3(CCOCC3)CN12`, for which the EC50 in the series with HT-29 [1], in the series on A-375 [2], in the series on A2780 [5], with NIH3T3 [6], in the series with MCF7 [10] and in the series with FaDu [11] was more than 30 µM each time. Moreover, the outcome with FaDu [3], in the series on A-375 [4], with A2780 [7], in the series with MCF7 [8] and with HT-29 [9] was inactive. Besides, the Activity entry in the series with HEK293 and in the series with NIH3T3 [13] was “Non-Toxic” in each case. Also, the Drug uptake entry in [12] is “Not Active”.
As to `CC[N+]1(CC)CN2C(=N1)C(C(=O)N1CCN(C(=O)[C@]34CC[C@@H](C(C)=O)[C@@H]3C3=CC[C@@H]5[C@@]6(C)CC[C@H](OC(C)=O)C(C)(C)[C@@H]6CC[C@@]5(C)[C@]3(C)CC4)CC1)=Cc1ccccc12`, the EC50 in the series on HT-29 [1] stood at 22.2 µM; with A-375 [2], 15 µM; in the series with A2780 [5], 10.9 µM; in the series on NIH3T3 [6] it was 3 µM; with MCF7 [10] it was 13.2 µM; in the series on FaDu [11], 13.3 µM.
As to `CC[N+]1(CC)CN2C(=N1)C(C(=O)N1CCN(C(=O)[C@]34CC[C@@H](C)[C@H](C)[C@H]3C3=CC[C@@H]5[C@@]6(C)CC[C@H](OC(C)=O)C(C)(C)[C@@H]6CC[C@@]5(C)[C@]3(C)CC4)CC1)=Cc1ccccc12`, the EC50 in the series on HT-29 [1] was more than 30 µM; with A-375 [2] it was 21.4 µM; in the series on A2780 [5] it was 9 µM; with NIH3T3 [6] it was more than 30 µM; in the series with MCF7 [10], 10.2 µM; in the series with FaDu [11], 18.3 µM.
On to `CC[N+]1(CC)CN2C(=N1)C(C(=O)NCCNC(=O)[C@]13CCC(C)(C)C[C@H]1C1=CC[C@@H]4[C@@]5(C)CC[C@H](OC(C)=O)C(C)(C)[C@@H]5CC[C@@]4(C)[C@]1(C)CC3)=Cc1ccccc12`, for which the EC50 was 25 µM in the series with HT-29 [1]; 19 µM in the series with A-375 [2]; 24.2 µM in the series with A2780 [5]; 28.5 µM with NIH3T3 [6]; 21.8 µM in the series on MCF7 [10]; 27.1 µM in the series with FaDu [11].
